Experimental data as given in paper PMC8026699 (Cancer research, 2021).

Legend:
MDA-MB-468 tumors = experiment: MDA-MB-468 tumor xenograft growth; format: in vivo, mouse; conditions: MDA-MB-468 (ACSS2 high), 100 mpk daily PO
Procedure, shortened: (§1)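 Female NSG mice, 5–6 weeks old, received subcutaneous PBS:Matrigel grafts: BT474 at 1×10^6 (with a 60-day 17β-estradiol pellet at the neck), MDA-MB-468 at 5×10^6, or WHIM12 PDX cells at 2×10^6. Once tumors established, mice were randomized to daily IP or oral gavage. Arms: vehicle (10% DMSO, 20% solutol, 70% water with 0.5% Tween20) or 100 mg/kg test compound. Calipers thrice weekly; volume (L × W²)/2.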

[1] = tested on: cytosolic AcCoA metabolism (UDP-GlcNAc); experiment: 13C2-acetate labeling of UDP-GlcNAc in cells; format: cell-based
Procedure, shortened: (§2)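 Cells grown 24 h in serum-like modified Eagle's medium (SMEM) with 0.1 mM uniformly labeled 13C2-acetate. Conditions were normoxia with 10% dialyzed FBS (N10) or 1% O2 hypoxia with 1% dialyzed FBS (H1). Vehicle or test compound present. Cells washed in ice-cold PBS and extracted with methanol/acetonitrile/water (5:3:2) at 4°C for 5 min. Cleared extracts analysed by HILIC LC-MS on a Q Exactive HF-X.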

Brpkp110 cells = experiment: 13C2-acetate labeling of palmitate in Brpkp110 cells; format: cell-based, mouse; conditions: Brpkp110, N10 and H1, 24 hr, 100 μM 13C2-acetate
Procedure, shortened: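 Cells labeled 24 h with 100 μM 13C2-acetate in SMEM under N10 (normoxia, 10% dialyzed FBS) or H1 (1% O2, 1% dialyzed FBS). Vehicle or test compound present; for BT474 in H1, a 10-fold dilution series. Lipids extracted with methanol/chloroform/PBS, saponified in 0.3 M KOH/90% methanol at 70°C for 1 h, then hexane-extracted. Palmitate labeling read by C18 reverse-phase LC-MS. n = 3, mean ± S.D.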

[2] = Human liver microsomal stability; format: in vitro ADME; conditions: 0.5 μM compound, 0.5 mg/mL microsomes; compared with VY-3-249
Procedure, shortened: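 Incubations: 0.5 μM compound, 0.5 mg/mL liver microsomes, NADPH-regenerating system, potassium phosphate pH 7.4. Timed aliquots quenched in acetonitrile with internal standard; no-cofactor controls run. LC-MS/MS analyte/internal-standard peak-area ratios. Elimination constant fitted by nonlinear regression; t1/2 from k = 0.693/t1/2. CLint scaled with 48 (mouse) or 39.7 (human) mg protein/g liver. n = 1.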

WHIM12 tumors = experiment: WHIM12 PDX tumor growth; format: in vivo, mouse; conditions: WHIM12 (ACSS2 low), 100 mpk daily PO
Procedure, shortened: as §1

ACSS1 in BT474 cells = experiment: 13C2-acetate labeling of citrate in BT474 cells; format: cell-based, human
Procedure, shortened: as §2

[3] = Body weight in tumor xenograft studies; format: in vivo, mouse; conditions: 100 mg/kg daily IP or oral gavage vs vehicle
Procedure, shortened: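 Female NSG mice, 5–6 weeks old, carried subcutaneous tumours in PBS:Matrigel (BT474 with a 17β-estradiol pellet; MDA-MB-468, WHIM12, A7C11, Brpkp110) or BT474 mammary fat-pad orthografts. After tumour establishment, mice were randomized and dosed daily by IP injection or oral gavage. Groups received vehicle (10% DMSO, 20% solutol, 70% water containing 0.5% Tween20) or test compound at 100 mg/kg.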

BT474 cells = experiment: Growth of BT474 cells; format: cell-based, human; conditions: BT474, 10 μM, 72 hours, H1 conditions, 200 μM sodium acetate
BT474 tumors = experiment: BT474 tumor xenograft growth; format: in vivo, mouse; conditions: BT474, 100 mpk daily IP
Procedure, shortened: as §1

recombinant human ACSS3 = target: T1, recombinant human ACSS3 (Homo sapiens, UniProt Q9H6R3); experiment: TranScreener AMP biochemical assay of ACSS3 activity; conditions: regardless of the substrate (acetate or propionate)
T1 sequence (Q9H6R3 30-686): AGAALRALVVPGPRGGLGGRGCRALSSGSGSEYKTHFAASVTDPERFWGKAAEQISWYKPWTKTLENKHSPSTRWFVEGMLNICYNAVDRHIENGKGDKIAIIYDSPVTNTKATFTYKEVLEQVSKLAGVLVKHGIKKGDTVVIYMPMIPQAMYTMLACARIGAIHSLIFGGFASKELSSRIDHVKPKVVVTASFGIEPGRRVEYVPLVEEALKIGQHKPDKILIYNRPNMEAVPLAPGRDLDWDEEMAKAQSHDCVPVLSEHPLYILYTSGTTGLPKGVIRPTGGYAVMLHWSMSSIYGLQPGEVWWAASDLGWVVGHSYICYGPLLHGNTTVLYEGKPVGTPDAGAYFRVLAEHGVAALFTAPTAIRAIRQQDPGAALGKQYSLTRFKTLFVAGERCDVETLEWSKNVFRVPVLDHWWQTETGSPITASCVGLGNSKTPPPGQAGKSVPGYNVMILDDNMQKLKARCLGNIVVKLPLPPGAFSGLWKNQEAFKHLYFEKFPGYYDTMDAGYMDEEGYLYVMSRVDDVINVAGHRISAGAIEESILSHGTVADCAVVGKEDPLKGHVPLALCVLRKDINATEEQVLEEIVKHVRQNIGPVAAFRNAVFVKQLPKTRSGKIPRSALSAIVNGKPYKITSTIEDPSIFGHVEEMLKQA
Procedure, shortened: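 Test compound was serially diluted in DMSO and added to ACSS1 (2 nM) or ACSS3 (25 nM). Acetate reaction: HEPES pH 7.4 buffer with 140 mM NaCl; final 5 mM acetate, 50 μM ATP, 5 μM CoA. Propionate reaction: HEPES/KCl/CHAPS buffer; final 5 mM propionate, 10 μM ATP, 100 μM CoA. Incubation 120 min, then AMP detected by terbium-antibody/tracer TR-FRET after 30 min. Percent inhibition was set against no-enzyme and DMSO controls.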

In the case of CCn1c(C(O)(c2ccccc2)c2ccccc2)nc2ccc(C(=O)NC[C@@H](C)O)cc21 [VY-3-135, (R)-1-ethyl-2-(hydroxydiphenylmethyl)-N-(2-hydroxypropyl)-1H-benzo[d]imidazole-6-carboxamide], the tumor growth (MDA-MB-468 tumors) is reported as “repressed”, the “incorporation of 13C2-acetate into UDP-GlcNAc” value [1] is reported as “blocked incorporation” and the “acetate dependent labeling of palmitate by 13C2-acetate” value (Brpkp110 cells) is reported as “efficiently blocked”. For the same compound, the “stability in human liver microsomal assay” value [2] was “superior stability”, the tumor growth (WHIM12 tumors) was “mostly ineffective” and the “13C2-acetate labeling of citrate” value (ACSS1 in BT474 cells; BT474, H1 conditions, 24 hr) was “did not decrease”. For the same compound, the “M+2 citrate (acetate contribution to the TCA cycle)” value (ACSS1 in BT474 cells; BT474, hypoxia and low serum stressed cells) was “increased M+2 citrate”, the body weight [3] was “No significant differences in body weight” and the cell growth (BT474 cells) was “modest growth inhibition”. For the same compound, the “tumor regression by the end of the regimen” value (BT474 tumors; n = 5 mice per group) was “two of the tumors in VY-3-135 treated group were not palpable by the end of the regimen, with one tumor fully regressing”, the tumor growth (BT474 tumors; two weeks of treatment) was “completely abrogated tumor growth” and the “inhibitory activity towards ACSS3” value (recombinant human ACSS3) was “neither VY-3-249 nor VY-3-135 displayed any inhibitory activity”.
